Laboratory results published in ChEMBL document CHEMBL4689842, “EUbOPEN Chemogenomics Library wave 1” (2021).

Test system: HEK-293T
Test: Multiplex assay against HEK293T;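 for Population Tubulin-Different-Phenotype (%): share of the cells with healthy nuclei that show this phenotype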
Type: toxicity, cell-based
Conditions: human
Summary of the method: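 Four dyes were applied at seeding to live cells: Hoechst33342, BioTracker Green Microtubule Cytoskeleton Dye, MitoTracker Red and Annexin V Alexa Fluor 680. Imaging after compound addition used a CQ1 microscope at 37°C and 5% CO2. CellPathfinder machine-learning gating then sorted cells into Hoechst high-intensity objects or normal cells, normal cells into healthy, pyknosed or fragmented nuclei, and pyknosed cells into mitotic or apoptotic, with tubulin, mitochondrial-mass and membrane-permeability phenotypes given as per cents of healthy-nucleus cells.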

[1] = 12 h, 1 µM, compound concentration 1 uM, replicate 1
[2] = 12 h, 1 µM, compound concentration 1 uM, replicate 2
[3] = 12 h, 10 µM, compound concentration 10 uM, replicate 1
[4] = 12 h, 10 µM, compound concentration 10 uM, replicate 2
[5] = 24 h, 1 µM, compound concentration 1 uM, replicate 1
[6] = 24 h, 1 µM, compound concentration 1 uM, replicate 2
[7] = 24 h, 10 µM, compound concentration 10 uM, replicate 1
[8] = 24 h, 10 µM, compound concentration 10 uM, replicate 2
[9] = 48 h, 1 µM, compound concentration 1 uM, replicate 1
[10] = 48 h, 1 µM, compound concentration 1 uM, replicate 2
[11] = 48 h, 10 µM, compound concentration 10 uM, replicate 1
[12] = 48 h, 10 µM, compound concentration 10 uM, replicate 2

`Cc1ccc2c(c1)c1c(n2CCc2ccc(C)nc2)CCN(C)C1` [LATREPIRDINE] was tested, and the “Population Apoptotic (%)” value [1] was 65%, the “Population Fragmented Nuclei (%)” value [1] was 9% and the “Population Healthy Nuclei (%)” value [1] was 39%. For the same compound, the “Population Hoechst High Intensity Objects (%)” value [1] was 14%, the “Population Membrane Permeable-Phenotype (%)” value [1] was 0% and the “Population Mitochondria Different-Phenotype (%)” value [1] was 97%. For the same compound, the “Population Mitotic Cells (%)” value [1] was 34%, the “Population Normal (%)” value [1] was 85% and the “Population Pyknosed Nuclei (%)” value [1] was 51%. The “Population Tubulin-Different-Phenotype (%)” value [1] was 85%, the “Total Cell Count” value [1] was 246 and the “Population Apoptotic (%)” value [2] was 28%. For the same compound, the “Population Fragmented Nuclei (%)” value [2] was 6%, the “Population Healthy Nuclei (%)” value [2] was 38% and the “Population Hoechst High Intensity Objects (%)” value [2] was 2%. The “Population Membrane Permeable-Phenotype (%)” value [2] was 7%, the “Population Mitochondria Different-Phenotype (%)” value [2] was 64% and the “Population Mitotic Cells (%)” value [2] was 71%. For the same compound, the “Population Normal (%)” value [2] was 97%, the “Population Pyknosed Nuclei (%)” value [2] was 54% and the “Population Tubulin-Different-Phenotype (%)” value [2] was 39%. For the same compound, the “Total Cell Count” value [2] was 209, the “Population Apoptotic (%)” value [3] was 89% and the “Population Fragmented Nuclei (%)” value [3] was 30%. The “Population Healthy Nuclei (%)” value [3] was 12%, the “Population Hoechst High Intensity Objects (%)” value [3] was 24% and the “Population Membrane Permeable-Phenotype (%)” value [3] was 8%. The “Population Mitochondria Different-Phenotype (%)” value [3] was 95%, the “Population Mitotic Cells (%)” value [3] was 10% and the “Population Normal (%)” value [3] was 75%. For the same compound, the “Population Pyknosed Nuclei (%)” value [3] was 57%, the “Population Tubulin-Different-Phenotype (%)” value [3] was 91% and the “Total Cell Count” value [3] was 251. The “Population Apoptotic (%)” value [4] was 91%, the “Population Fragmented Nuclei (%)” value [4] was 5% and the “Population Healthy Nuclei (%)” value [4] was 13%. For the same compound, the “Population Hoechst High Intensity Objects (%)” value [4] was 4%, the “Population Mitochondria Different-Phenotype (%)” value [4] was 96% and the “Population Mitotic Cells (%)” value [4] was 8%. The “Population Normal (%)” value [4] was 95%, the “Population Pyknosed Nuclei (%)” value [4] was 80% and the “Population Tubulin-Different-Phenotype (%)” value [4] was 96%. The “Total Cell Count” value [4] was 194, the “Population Apoptotic (%)” value [5] was 55% and the “Population Fragmented Nuclei (%)” value [5] was 7%. The “Population Healthy Nuclei (%)” value [5] was 42%, the “Population Hoechst High Intensity Objects (%)” value [5] was 14% and the “Population Membrane Permeable-Phenotype (%)” value [5] was 1%. For the same compound, the “Population Mitochondria Different-Phenotype (%)” value [5] was 96%, the “Population Mitotic Cells (%)” value [5] was 44% and the “Population Normal (%)” value [5] was 85%. The “Population Pyknosed Nuclei (%)” value [5] was 50%, the “Population Tubulin-Different-Phenotype (%)” value [5] was 87% and the “Total Cell Count” value [5] was 276. The “Population Apoptotic (%)” value [6] was 29%, the “Population Fragmented Nuclei (%)” value [6] was 5% and the “Population Healthy Nuclei (%)” value [6] was 55%. For the same compound, the “Population Hoechst High Intensity Objects (%)” value [6] was 4%, the “Population Membrane Permeable-Phenotype (%)” value [6] was 11% and the “Population Mitochondria Different-Phenotype (%)” value [6] was 55%. The “Population Mitotic Cells (%)” value [6] was 70%, the “Population Normal (%)” value [6] was 95% and the “Population Pyknosed Nuclei (%)” value [6] was 39%. For the same compound, the “Population Tubulin-Different-Phenotype (%)” value [6] was 47%, the “Total Cell Count” value [6] was 271 and the “Population Apoptotic (%)” value [7] was 90%. For the same compound, the “Population Fragmented Nuclei (%)” value [7] was 35%, the “Population Healthy Nuclei (%)” value [7] was 16% and the “Population Hoechst High Intensity Objects (%)” value [7] was 24%. The “Population Membrane Permeable-Phenotype (%)” value [7] was 6%, the “Population Mitochondria Different-Phenotype (%)” value [7] was 96% and the “Population Mitotic Cells (%)” value [7] was 9%. For the same compound, the “Population Normal (%)” value [7] was 75%, the “Population Pyknosed Nuclei (%)” value [7] was 47% and the “Population Tubulin-Different-Phenotype (%)” value [7] was 93%. For the same compound, the “Total Cell Count” value [7] was 242, the “Population Apoptotic (%)” value [8] was 93% and the “Population Fragmented Nuclei (%)” value [8] was 5%. The “Population Hoechst High Intensity Objects (%)” value [8] was 6%, the “Population Membrane Permeable-Phenotype (%)” value [8] was 2% and the “Population Mitochondria Different-Phenotype (%)” value [8] was 97%. The “Population Mitotic Cells (%)” value [8] was 6%, the “Population Normal (%)” value [8] was 93% and the “Population Pyknosed Nuclei (%)” value [8] was 77%. For the same compound, the “Population Tubulin-Different-Phenotype (%)” value [8] was 94%, the “Total Cell Count” value [8] was 220 and the “Population Apoptotic (%)” value [9] was 59%. The “Population Fragmented Nuclei (%)” value [9] was 11%, the “Population Healthy Nuclei (%)” value [9] was 61% and the “Population Hoechst High Intensity Objects (%)” value [9] was 10%. For the same compound, the “Population Membrane Permeable-Phenotype (%)” value [9] was 2%, the “Population Mitochondria Different-Phenotype (%)” value [9] was 62% and the “Population Mitotic Cells (%)” value [9] was 40%. The “Population Normal (%)” value [9] was 89%, the “Population Pyknosed Nuclei (%)” value [9] was 27% and the “Population Tubulin-Different-Phenotype (%)” value [9] was 67%. For the same compound, the “Total Cell Count” value [9] was 332, the “Population Apoptotic (%)” value [10] was 32% and the “Population Fragmented Nuclei (%)” value [10] was 6%. The “Population Healthy Nuclei (%)” value [10] was 77%, the “Population Hoechst High Intensity Objects (%)” value [10] was 3% and the “Population Membrane Permeable-Phenotype (%)” value [10] was 8%. For the same compound, the “Population Mitochondria Different-Phenotype (%)” value [10] was 23%, the “Population Mitotic Cells (%)” value [10] was 67% and the “Population Normal (%)” value [10] was 96%. For the same compound, the “Population Pyknosed Nuclei (%)” value [10] was 16%, the “Population Tubulin-Different-Phenotype (%)” value [10] was 40% and the “Total Cell Count” value [10] was 413. For the same compound, the “Population Apoptotic (%)” value [11] was 86%, the “Population Fragmented Nuclei (%)” value [11] was 41% and the “Population Healthy Nuclei (%)” value [11] was 21%. For the same compound, the “Population Hoechst High Intensity Objects (%)” value [11] was 24%, the “Population Mitotic Cells (%)” value [11] was 13% and the “Population Normal (%)” value [11] was 75%. For the same compound, the “Population Pyknosed Nuclei (%)” value [11] was 37%, the “Population Tubulin-Different-Phenotype (%)” value [11] was 94% and the “Total Cell Count” value [11] was 246. For the same compound, the “Population Apoptotic (%)” value [12] was 87%, the “Population Fragmented Nuclei (%)” value [12] was 2% and the “Population Healthy Nuclei (%)” value [12] was 42%. For the same compound, the “Population Hoechst High Intensity Objects (%)” value [12] was 13%, the “Population Membrane Permeable-Phenotype (%)” value [12] was 2% and the “Population Mitochondria Different-Phenotype (%)” value [12] was 97%. The “Population Mitotic Cells (%)” value [12] was 12%, the “Population Normal (%)” value [12] was 86% and the “Population Pyknosed Nuclei (%)” value [12] was 55%. For the same compound, the “Population Tubulin-Different-Phenotype (%)” value [12] was 90% and the “Total Cell Count” value [12] was 198.
In the case of `Cc1ccc(C)c(Oc2ccncc2C(=O)N2CCN(C3CC3)c3ccccc32)c1`, the “Population Apoptotic (%)” value [1] is reported as 43%, the “Population Healthy Nuclei (%)” value [1] is reported as 48% and the “Population Mitotic Cells (%)” value [1] is reported as 56%. The “Population Normal (%)” value [1] was 91%, the “Population Pyknosed Nuclei (%)” value [1] was 44% and the “Total Cell Count” value [1] was 385. For the same compound, the “Population Apoptotic (%)” value [2] was 16%, the “Population Healthy Nuclei (%)” value [2] was 42% and the “Population Mitotic Cells (%)” value [2] was 83%. The “Population Normal (%)” value [2] was 96%, the “Population Pyknosed Nuclei (%)” value [2] was 54% and the “Total Cell Count” value [2] was 221. For the same compound, the “Population Apoptotic (%)” value [3] was 88%, the “Population Healthy Nuclei (%)” value [3] was 23% and the “Population Mitotic Cells (%)” value [3] was 11%. The “Population Normal (%)” value [3] was 78%, the “Population Pyknosed Nuclei (%)” value [3] was 62% and the “Total Cell Count” value [3] was 200. For the same compound, the “Population Apoptotic (%)” value [4] was 56%, the “Population Healthy Nuclei (%)” value [4] was 14% and the “Population Mitotic Cells (%)” value [4] was 43%. The “Population Normal (%)” value [4] was 93%, the “Population Pyknosed Nuclei (%)” value [4] was 77% and the “Total Cell Count” value [4] was 112. For the same compound, the “Population Apoptotic (%)” value [5] was 46%, the “Population Healthy Nuclei (%)” value [5] was 52% and the “Population Mitotic Cells (%)” value [5] was 53%. The “Population Normal (%)” value [5] was 89%, the “Population Pyknosed Nuclei (%)” value [5] was 38% and the “Total Cell Count” value [5] was 403. For the same compound, the “Population Apoptotic (%)” value [6] was 11%, the “Population Healthy Nuclei (%)” value [6] was 53% and the “Population Mitotic Cells (%)” value [6] was 88%. For the same compound, the “Population Normal (%)” value [6] was 98%, the “Population Pyknosed Nuclei (%)” value [6] was 40% and the “Total Cell Count” value [6] was 272. The “Population Apoptotic (%)” value [7] was 89%, the “Population Healthy Nuclei (%)” value [7] was 29% and the “Population Mitotic Cells (%)” value [7] was 10%. The “Population Normal (%)” value [7] was 82%, the “Population Pyknosed Nuclei (%)” value [7] was 53% and the “Total Cell Count” value [7] was 213. The “Population Apoptotic (%)” value [8] was 68%, the “Population Healthy Nuclei (%)” value [8] was 24% and the “Population Mitotic Cells (%)” value [8] was 31%. For the same compound, the “Population Normal (%)” value [8] was 91%, the “Population Pyknosed Nuclei (%)” value [8] was 63% and the “Total Cell Count” value [8] was 127. For the same compound, the “Population Apoptotic (%)” value [9] was 41%, the “Population Healthy Nuclei (%)” value [9] was 63% and the “Population Mitotic Cells (%)” value [9] was 58%. For the same compound, the “Population Normal (%)” value [9] was 91%, the “Population Pyknosed Nuclei (%)” value [9] was 26% and the “Total Cell Count” value [9] was 567. The “Population Apoptotic (%)” value [10] was 18%, the “Population Healthy Nuclei (%)” value [10] was 77% and the “Population Mitotic Cells (%)” value [10] was 81%. For the same compound, the “Population Normal (%)” value [10] was 97%, the “Population Pyknosed Nuclei (%)” value [10] was 18% and the “Total Cell Count” value [10] was 425. For the same compound, the “Population Apoptotic (%)” value [11] was 84%, the “Population Healthy Nuclei (%)” value [11] was 40% and the “Population Mitotic Cells (%)” value [11] was 15%. For the same compound, the “Population Normal (%)” value [11] was 84%, the “Total Cell Count” value [11] was 206 and the “Population Apoptotic (%)” value [12] was 76%. For the same compound, the “Population Healthy Nuclei (%)” value [12] was 48%, the “Population Mitotic Cells (%)” value [12] was 23% and the “Population Normal (%)” value [12] was 90%. For the same compound, the “Population Pyknosed Nuclei (%)” value [12] was 45% and the “Total Cell Count” value [12] was 127.
